Test results taken from ChEMBL document CHEMBL5247621, “From dopamine 4 to sigma 1: Synthesis, SAR and biological characterization of a piperidine scaffold of σ1 modulators” (Eur J Med Chem, 2022).

Experiments:
[1] = target: Sigma intracellular receptor 2 (Homo sapiens, UniProt Q5BJF2); assay: Displacement of [3H]DTG from sigma-2 receptor in HEK293 cell membrane assessed as inhibition constant; type: cell membranes
Outline: (§1)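 Competitive radioligand binding in membranes harvested from HEK293 cells, with one radioligand per target: [3H]N-methylspiperone for D2, D3 and D4; [3H]SCH23390 for D1 and D5; [3H]pentazocine for σ1; [3H]DTG for σ2. Ki derived from inhibition of binding, each run in triplicate.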

D(1B) dopamine receptor = D(1B) dopamine receptor (Homo sapiens, UniProt P21918); assay: Displacement of [3H]SCH23390 from D5 receptor in HEK293 cell membrane assessed as inhibition constant; type: cell membranes; outline: as §1
Chain of D(1B) dopamine receptor (P21918 whole entry): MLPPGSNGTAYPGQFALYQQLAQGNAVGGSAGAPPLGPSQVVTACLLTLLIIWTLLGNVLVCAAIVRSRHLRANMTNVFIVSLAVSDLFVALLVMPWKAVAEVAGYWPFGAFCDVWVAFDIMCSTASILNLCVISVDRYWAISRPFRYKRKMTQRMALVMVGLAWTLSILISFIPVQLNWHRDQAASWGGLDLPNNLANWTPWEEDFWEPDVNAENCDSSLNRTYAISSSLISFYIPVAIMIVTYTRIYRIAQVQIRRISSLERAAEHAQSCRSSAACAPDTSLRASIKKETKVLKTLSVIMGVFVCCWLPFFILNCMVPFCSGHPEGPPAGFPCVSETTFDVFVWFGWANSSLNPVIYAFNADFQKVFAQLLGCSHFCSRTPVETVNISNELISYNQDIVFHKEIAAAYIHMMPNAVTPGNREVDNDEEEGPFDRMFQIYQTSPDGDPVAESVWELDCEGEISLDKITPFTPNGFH

[2] = target: T1, Sigma non-opioid intracellular receptor 1 (Homo sapiens, UniProt Q99720); assay: Displacement of [3H] Pentazocine from sigma 1 receptor in HEK293 cell membrane; type: cell membranes; details: read-out: Ki
T1 sequence (Q99720 whole entry): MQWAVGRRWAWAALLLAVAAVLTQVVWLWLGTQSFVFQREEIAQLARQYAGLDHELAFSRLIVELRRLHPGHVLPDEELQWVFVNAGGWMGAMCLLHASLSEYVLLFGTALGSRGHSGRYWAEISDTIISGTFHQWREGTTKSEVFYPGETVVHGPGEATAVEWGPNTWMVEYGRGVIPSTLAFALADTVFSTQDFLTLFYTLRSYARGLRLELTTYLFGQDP

D(1A) dopamine receptor = D(1A) dopamine receptor (Homo sapiens, UniProt P21728); assay: Displacement of [3H]SCH23390 from D1 receptor in HEK293 cell membrane assessed as inhibition constant; type: cell membranes; outline: as §1
Chain of D(1A) dopamine receptor (P21728 whole entry): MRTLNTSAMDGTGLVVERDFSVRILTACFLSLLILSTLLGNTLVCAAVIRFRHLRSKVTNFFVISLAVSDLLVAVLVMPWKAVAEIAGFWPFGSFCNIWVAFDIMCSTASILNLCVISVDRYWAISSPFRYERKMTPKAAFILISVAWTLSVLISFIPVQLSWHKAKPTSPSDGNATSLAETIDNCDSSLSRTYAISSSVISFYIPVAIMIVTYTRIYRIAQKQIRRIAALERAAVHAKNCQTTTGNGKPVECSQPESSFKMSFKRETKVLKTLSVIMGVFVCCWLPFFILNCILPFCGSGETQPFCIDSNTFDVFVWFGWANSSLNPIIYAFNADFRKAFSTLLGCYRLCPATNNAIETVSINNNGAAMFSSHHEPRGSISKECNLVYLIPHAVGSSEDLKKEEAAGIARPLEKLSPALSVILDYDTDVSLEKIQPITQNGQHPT

[3] = target: T2, D(4) dopamine receptor (Homo sapiens) (UniProt P21917); assay: Displacement of [3H]N-methylspiperone from D4 receptor in HEK293 cell membrane assessed as inhibition constant at 10 uM relative to control; type: cell membranes; design: scale not given: the % may be the effect or the level left
T2 sequence (whole entry): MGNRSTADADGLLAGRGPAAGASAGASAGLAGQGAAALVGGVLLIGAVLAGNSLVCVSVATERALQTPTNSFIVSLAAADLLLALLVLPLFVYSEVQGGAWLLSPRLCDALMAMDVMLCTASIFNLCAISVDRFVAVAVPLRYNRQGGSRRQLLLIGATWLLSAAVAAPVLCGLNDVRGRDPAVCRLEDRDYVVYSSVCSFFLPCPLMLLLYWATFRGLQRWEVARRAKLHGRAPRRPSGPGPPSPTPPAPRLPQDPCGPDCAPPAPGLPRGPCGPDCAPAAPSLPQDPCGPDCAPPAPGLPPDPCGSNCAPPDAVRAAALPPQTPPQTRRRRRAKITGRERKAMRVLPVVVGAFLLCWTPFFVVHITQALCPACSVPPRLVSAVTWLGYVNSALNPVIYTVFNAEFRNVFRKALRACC

D(3) dopamine receptor = D(3) dopamine receptor (Homo sapiens, UniProt P35462); assay: Displacement of [3H]N-methylspiperone from D3 receptor in HEK293 cell membrane assessed as inhibition constant; type: cell membranes; outline: as §1
Chain of D(3) dopamine receptor (P35462 whole entry): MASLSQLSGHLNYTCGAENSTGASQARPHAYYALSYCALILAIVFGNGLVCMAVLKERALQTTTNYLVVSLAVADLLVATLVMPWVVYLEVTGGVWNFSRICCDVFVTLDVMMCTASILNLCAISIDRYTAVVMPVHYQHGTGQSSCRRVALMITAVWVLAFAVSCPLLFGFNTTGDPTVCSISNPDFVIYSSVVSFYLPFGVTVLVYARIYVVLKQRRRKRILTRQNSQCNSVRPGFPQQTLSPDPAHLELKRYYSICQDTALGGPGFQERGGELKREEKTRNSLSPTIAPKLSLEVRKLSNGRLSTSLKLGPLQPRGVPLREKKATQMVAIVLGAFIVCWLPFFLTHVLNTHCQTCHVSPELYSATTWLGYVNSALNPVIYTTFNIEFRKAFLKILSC

[4] = Tmax in mouse plasma at 5 mg/kg, ip measured after 24 hrs; type: ADME, organism-based; details: in vivo
Outline: (§2)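 Discrete mouse study, single intraperitoneal dose of 5 mg/kg in 10% DMSO/10% Cremophor EL/30% PEG400/50% water. Plasma and brain concentrations followed over 24 h. Parameters estimated by non-compartmental analysis.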

[5] = Tmax in mouse brain at 5 mg/kg, ip measured after 24 hrs; type: ADME, organism-based; details: in vivo; outline: as §2
[6] = Cmax in mouse brain at 5 mg/kg, ip measured after 24 hrs; type: ADME, organism-based; design: time 24 hrs, dose 5 mg/kg, route ip; outline: as §2
[7] = Half life in mouse plasma at 5 mg/kg, ip measured after 24 hrs; type: ADME, organism-based; details: in vivo; outline: as §2
[8] = Ratio of total drug concentration in mouse brain to plasma at 5 mg/kg, ip measured after 1 hr; type: ADME, organism-based
Outline: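 Mice received 5 mg/kg IP in 10% DMSO/10% Cremophor EL/30% PEG400/50% water. Kp is total brain concentration divided by total plasma concentration, taken at 1 h and 5 h post-dose.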

[9] = Ratio of free drug concentration in mouse brain to plasma at 5 mg/kg, ip measured after 5 hrs; type: ADME, organism-based; details: read-out: K(p,uu,brain)
Outline: (§3)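 Mice received 5 mg/kg IP in 10% DMSO/10% Cremophor EL/30% PEG400/50% water. Kp,uu is free brain over free plasma concentration at 1 h and 5 h. Free levels are corrected with unbound fractions measured in mouse plasma protein binding and in mouse brain homogenate binding.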

[10] = Cmax in mouse plasma at 5 mg/kg, ip measured after 24 hrs; type: ADME, organism-based; design: dose 5 mg/kg, time 24 hrs, route ip; details: in vivo; outline: as §2
[11] = Mean residence time in mouse plasma at 5 mg/kg, ip measured after 24 hrs; type: ADME, organism-based; details: in vivo; outline: as §2
[12] = AUC(infinity) in mouse plasma at 5 mg/kg, ip measured after 24 hrs; type: ADME, organism-based; design: dose 5 mg/kg, time 24 hrs, route ip; details: in vivo; outline: as §2
[13] = Ratio of free drug concentration in mouse brain to plasma at 5 mg/kg, ip measured after 1 hr; type: ADME, organism-based; outline: as §3
[14] = AUC(infinity) in mouse brain at 5 mg/kg, ip measured after 24 hrs; type: ADME, organism-based; design: dose 5 mg/kg, time 24 hrs, route ip; outline: as §2
[15] = Half life in mouse brain at 5 mg/kg, ip measured after 24 hrs; type: ADME, organism-based; details: in vivo; outline: as §2
[16] = target: T1, Sigma non-opioid intracellular receptor 1; assay: Binding affinity to sigma 1 receptor in human Jurkat cells; type: cell-based
[17] = Mean residence time in mouse brain at 5 mg/kg, ip measured after 24 hrs; type: ADME, organism-based; details: in vivo; outline: as §2
D(4) dopamine receptor = target: T3, D(4) dopamine receptor (Homo sapiens, UniProt P21917); assay: Displacement of [3H]N-methylspiperone from D4 receptor in HEK293 cell membrane; type: cell membranes
T3 sequence (P21917 whole entry): T2 sequence (whole entry)

[18] = target: T1, Sigma non-opioid intracellular receptor 1; assay: Displacement of [3H] Pentazocine from sigma 1 receptor in HEK293 cell membrane assessed as inhibition constant relative to control; type: cell membranes; design: scale not given: the % may be the effect or the level left; outline: as §1
[19] = Plasma protein binding in mouse assessed as unbound fraction; type: ADME
Outline: (§4)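 Plasma protein binding by equilibrium dialysis in human or mouse plasma, reported as fraction unbound (fu).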

[20] = Intrinsic clearance in human liver microsomes; type: ADME, Microsome; details: read-out: CLH
Outline: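 Intrinsic clearance measured in human liver microsomes. Hepatic clearance predicted from it with the well-stirred organ model, binding terms excluded.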

[21] = Plasma protein binding in human assessed as unbound fraction; type: ADME, cell-free; outline: as §4

Chain of Sigma intracellular receptor 2 (Q5BJF2 whole entry): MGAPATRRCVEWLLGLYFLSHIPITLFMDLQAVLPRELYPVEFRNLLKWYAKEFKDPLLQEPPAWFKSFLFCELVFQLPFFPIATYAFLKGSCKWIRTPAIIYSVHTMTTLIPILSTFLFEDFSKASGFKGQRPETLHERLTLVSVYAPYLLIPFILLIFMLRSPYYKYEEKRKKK

Structure (SMILES): Cc1cc(NC(=O)CN2CCC3(CCCN3Cc3ccc(F)c(F)c3)C2)ccc1F (configuration not stated)
- Ki [1]: 47 nM
- Ki (D(1B) dopamine receptor): > 10000 nM
- Ki [2]: 16 nM
- Ki (D(1A) dopamine receptor): > 10000 nM
- Activity [3]: 14%
- Ki (D(3) dopamine receptor): 512 nM

Structure (SMILES): Cn1cnc2cc(CN3CCC(OCc4cccc(C(F)(F)F)c4)CC3)ccc21
- Ki [2]: 12 nM

Structure (SMILES): Fc1ccc(COC2CCN(Cc3ncc4ccccn34)CC2)cc1F
- Ki [2]: 143 nM

Structure (SMILES): Fc1ccc(COC2CCN(Cc3ccc4[nH]cnc4c3)CC2)cc1F
- Tmax [4]: 0.28 h
- Tmax [5]: 0.56 h
- Cmax [6]: 860 ng/mL
- t1/2 [7]: 2.14 h
- Kp [8]: 2.78
- Kp uu at 5 h [9]: 6.44
- Cmax [10]: 527 ng/mL
- Ki [1]: 166 nM
- MRT [11]: 2.12 h
- Ki (D(1B) dopamine receptor): > 10000 nM
- AUC [12]: 952 ng·h/mL
- Ki [2]: 8.3 nM
- Ki (D(1A) dopamine receptor): > 10000 nM
- K(p,uu,brain) [13]: 1.59
- AUC(0-inf) [14]: 4560 ng·h/mL
- t1/2 [15]: 9.11 h
- Ki [16]: 12 nM
- MRT [17]: 8.43 h

Structure (SMILES): Cc1csc(OC[C@@H]2CN(Cc3cn4ccccc4n3)CCO2)n1
- Ki (D(4) dopamine receptor; read-out: Ki): 1560 nM
- Activity [18]: 6%

Structure (SMILES): Cc1ccccc1CO[C@H]1CCCN(Cc2cn3ccccc3n2)C1
- Ki [2]: 503 nM
- Activity [3]: 60%

Structure (SMILES): FC(F)(F)Oc1cccc(CO[C@H]2CCCN(Cc3cn4ccccc4n3)C2)c1
- Ki [2]: 35 nM

Structure (SMILES): Fc1cccc(CO[C@H]2CCCN(Cc3cn4ccccc4n3)C2)c1
- Ki (D(4) dopamine receptor; read-out: Ki): 1210 nM
- Ki [2]: 490 nM

Structure (SMILES): FC(F)(F)c1cccc(COC2CCN(Cc3ccc4[nH]cnc4c3)CC2)c1
- Ki [1]: 73 nM
- Ki (D(1B) dopamine receptor): > 10000 nM
- Ki (D(1A) dopamine receptor): > 10000 nM

Structure (SMILES): Cc1cccc(CO[C@H]2CCCN(Cc3ccc4c(cnn4C)c3)C2)n1
- Ki [2]: 1280 nM
- Activity [3]: 23%

Structure (SMILES): Fc1ccc2c(CN3CCC(F)(F)[C@H](CCc4ccccc4)C3)c[nH]c2c1
- Ki (D(4) dopamine receptor; read-out: Ki): 3.5 nM
- Ki [2]: 52 nM

Structure (SMILES): FC(F)(F)c1cccc(COC2CCN(Cc3cc4ccc(Cl)cc4[nH]3)CC2)c1
- Ki (D(4) dopamine receptor; read-out: pKi (converted)): 209 nM
- Ki [2]: 14 nM

Structure (SMILES): Cn1ncc2cc(CN3CCO[C@H](COc4ccc(F)c(F)c4)C3)ccc21
- Ki (D(4) dopamine receptor; read-out: Ki): 28 nM
- Ki [2]: 23 nM

Structure (SMILES): Cc1cccc(CO[C@H]2CCCN(Cc3cn4ccccc4n3)C2)n1
- Activity [18]: 39%
- Activity [3]: 23%

Structure (SMILES): Fc1cc(COC2CCN(Cc3ccc4[nH]ncc4c3)CC2)ccc1Cl
- Ki [2]: 0.7 nM
- Fu [19]: 6.5%
- CLint scaled [20]: 26.3 mL/min/kg
- Fu [21]: 7%

Structure (SMILES): Fc1ccc(COC2CCN(Cc3cc4ccc(Cl)cc4[nH]3)CC2)cc1F
- Ki [2]: 8.1 nM
- Fu [21]: < 0.3%
